Assay outcomes: PubChem, several laboratories
Runt-CBFb FRET: inhibitors of RUNX1 Runt–CBFb binding, primary screen, biochemical, FRET, Cerulean-Runt, Venus-CBFb, uHTS; Runt-related transcription factor 1 (Homo sapiens) + Core-binding factor subunit beta …; Cerulean-Runt/Venus-CBFb FRET ratio 530/480, 1 h; inhibition, % at 20 µM; 220,000 compounds, 0.46% hits;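 active means inhibition over about 50% at 20 µM in the single-dose screen, limit read from the data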;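 further: 0% = DMSO wells and 100% = excess unlabeled CBFb competitor control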
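Measured by: fluorescence energy transfer, 422 nm excitation, 530/480 nm emission; test system: Cerulean-tagged RUNX1 Runt domain (FRET donor) fusion protein; buffer or medium: Tris pH 7.5 buffer with BSA; compound: one dose, 20 µM compound, 1% DMSO; times: two 1 h room-temperature incubations shielded from light; benchmarks: unlabeled CBFb 5 µM, positive control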
Runt-SMMHC FRET: inhibitors of RUNX1 Runt–CBFb-SMMHC binding, primary screen, biochemical, FRET, Cerulean-Runt, Venus-CBFb-SMMHC, uHTS. Runt-related transcription factor 1 (Homo sapiens) + Core-binding factor subunit beta …. Cerulean-Runt/Venus-CBFb-SMMHC FRET ratio 530/480, 1 h. inhibition, % at 20 µM. 220,000 compounds, 0.74% hits;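 active means mean inhibition across duplicate retests at 20 µM reaching about 50%, limit read from the data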;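 further: 0% = DMSO wells and 100% = wells with excess untagged CBFb-SMMHC; inhibitors lower the FRET ratio by blocking Runt binding to CBFb-SMMHC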
RanGTP-Imp inh: inhibitors of RanGTP-importin-beta interaction, primary screen, biochemical, FRET, CFP-Ran, YFP-importin-beta, homogeneous; inhibition, % (test concentration not listed); 300,000 compounds, 1.1% hits; cell-free CFP-Ran/YFP-importin-beta FRET ratio; Ran GTPase (GTP-bound) - importin-beta complex;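 active means more than half of the replicate wells show a fall in the fluorescence ratio signal beyond about 16%, limit read from the data, passing the limit was not always enough; inconclusive means exactly half of the replicate wells pass the set limit; inactive means fewer than half of replicates pass the limit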;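 further: 0% = DMSO wells and 100% = Ran loaded with GDP instead of GTP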
Hck Nef HTS: inhibitors of Nef-activated human Hck kinase, primary screen, biochemical, Z-Lyte FRET, 384-well, Hck-YEEI. Recombinant Hck-YEEI plus Nef, Z-Lyte FRET kinase assay. inhibition, % at 20 µM. 220,000 compounds, 0.68% hits. AID 463187, 2010;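 active means Hck-Nef kinase inhibition above about 50%, limit read from the data; inactive means inhibition below that limit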;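 further: 0% = DMSO with Hck plus Nef and 100% = Hck alone without Nef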
Target sequence (P08631 whole entry, looked up): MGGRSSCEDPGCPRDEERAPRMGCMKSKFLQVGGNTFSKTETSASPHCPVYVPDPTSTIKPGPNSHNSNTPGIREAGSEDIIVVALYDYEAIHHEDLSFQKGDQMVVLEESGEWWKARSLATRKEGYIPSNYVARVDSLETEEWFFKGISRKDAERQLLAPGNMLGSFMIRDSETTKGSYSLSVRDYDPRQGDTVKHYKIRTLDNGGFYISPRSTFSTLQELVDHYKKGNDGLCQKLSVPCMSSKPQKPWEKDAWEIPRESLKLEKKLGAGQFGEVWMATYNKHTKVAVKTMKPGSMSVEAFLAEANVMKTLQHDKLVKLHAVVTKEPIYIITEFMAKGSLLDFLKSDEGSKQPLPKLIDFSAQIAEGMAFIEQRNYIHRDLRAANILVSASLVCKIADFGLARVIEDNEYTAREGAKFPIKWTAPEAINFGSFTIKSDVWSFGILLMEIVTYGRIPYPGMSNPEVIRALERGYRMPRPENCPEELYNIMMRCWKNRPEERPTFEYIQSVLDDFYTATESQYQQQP
Tb hexokinase: Trypanosoma brucei hexokinase 1 inhibitors, primary screen, biochemical, G6PDH-coupled NADH absorbance, MLSCN library; hexokinase 1 [Trypanosoma brucei]; recombinant TbHK1, G6PDH-coupled NADH A340; inhibition, % at 10 µM; 220,000 compounds, 0.11% hits;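 active means inhibition of 50% or more in the single-dose primary screen; inactive means inhibition below 50%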
p97 ATPase inh: inhibitors of human p97 ATPase, primary screen, biochemical. recombinant p97 ATPase, Kinase-Glo ATP luminescence, 3 h. inhibition, % at 8 µM. 220,000 compounds, 0.42% hits. AID 1481, 2009; in the data active means inhibition above about 15%;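 further: 0% = DMSO vehicle and 100% = wells lacking enzyme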
An asterisk follows results filed as active; ? = inconclusive; · = no result shown; + = active, no number. Most compounds without a hit are left out; they make up all but 2.1% or so of the library.

SMILES	Runt-CBFb FRET	Runt-SMMHC FRET	RanGTP-Imp inh	Hck Nef HTS	Tb hexokinase	p97 ATPase inh
COc1ccc(C(CNc2nc(-c3cccnc3)nc3ccccc23)N(C)C)cc1 (stereo unspecified)	·	·	0	·	·	·
O=C(Nc1nc2ccccc2s1)c1cc2c(s1)-c1ccccc1OC2	19	59*	37*	36	-19	2
CC1=NN(c2nc3ccccc3[nH]2)C(=O)C1Cc1ccccc1 (stereo unspecified)	0	2	11	14	5	6
CN1CCc2c(sc(NC(=O)CS(=O)(=O)c3ccccc3)c2C(N)=O)C1	·	·	139*	·	·	·
O=C(/C=C/c1ccccc1)c1ccccn1	21	22	23*	1	-6	3
Cc1ccccc1Nc1cc2ccccc2c(=O)[nH]1	-3	-32	17*	0	3	4
COc1cc2ccc(=O)oc2c(O[C@@H]2O[C@H](CO)[C@@H](O)[C@H](O)[C@H]2O)c1O	·	·	119*	·	·	·
Cc1ccc2nc3c(cc(C(=O)NCC4CCCO4)n3C)c(=O)n2c1 (stereo unspecified)	19	89*	·	27	-5	3
CCOc1cc(C(=O)OCc2ccc(C(=O)OC)o2)cc(Br)c1OC	0	-19	-2	1	12	-2
Cc1cc(C)c2cc(C#N)c(N3CCCC3)nc2c1	11	38	·	4	4	5
Cc1ccc(N(C)S(=O)(=O)c2ccc3c(c2)NC(=O)C(C)S3)cc1 (stereo unspecified)	·	·	0	·	·	·
O=C(O[C@@H]1Cc2c(O)cc(O)cc2O[C@@H]1c1cc(O)c(O)c(O)c1)c1cc(O)c(O)c(O)c1	41	17	4	·	·	42*
COCCNC(=O)CSCc1cc(C)cc(C)c1	0	1	4	-6	6	3
COc1ccc([N+](=O)[O-])cc1NC(=O)c1ccc(Br)s1	2	5	0	79*	5	-2
CCCN(CCC)c1nc2ccccc2nc1C(C#N)C(=O)OC(C)COC (stereo unspecified)	·	·	23*	-1	-14	1
CCOc1ccc(CNCCNC(=O)c2nonc2N)cc1	1	1	-2	16	4	2
CC(C)CC(=O)Nc1cccc(-c2cn3ccsc3n2)c1	2	3	-2	5	-1	1
CCn1cc(NC(=O)CCl)c(C)n1	0	0	0	-20	6	-2
O=C(NNc1c2ccccc2nc2ccccc12)c1ccccc1Cl	·	·	27*	·	·	·
Nc1ccc(C#Cc2ccc3sc4ccccc4c(=O)c3c2)cc1	·	·	-2	·	·	·
Cc1c(NS(=O)(=O)c2ccccc2)c(=O)n(-c2ccccc2)n1C	1	-2	-2	-2	3	6
Cc1cnc(NC(=O)c2c(Cl)cnn2C)s1	·	·	0	·	·	·
C=CCn1c(C(C)NC(=O)COC)nc2ccccc21 (stereo unspecified)	1	0	-1	-3	-5	0
CCCn1nc(NC(=O)c2cccs2)c2cc3cc(OC)ccc3nc21	63*	63*	106*	7	0	-4
COC(=O)c1ccccc1NC(=O)CCCCCn1nnc2ccccc2c1=O	·	·	3	·	·	·
SMILES	Runt-CBFb FRET	Runt-SMMHC FRET	RanGTP-Imp inh	Hck Nef HTS	Tb hexokinase	p97 ATPase inh
Cc1ccc(N=c2oc3cc(O)ccc3cc2C(N)=O)cc1	10	46	181*	46	-5	-1
CCCC(=Nc1ccccc1OC)C1=C(O)CC(c2ccccc2)CC1=O (stereo unspecified)	-1	3	0	2	-10	-5
Cc1ccccc1-n1c(=O)c(C#N)cc2c(=O)n3ccccc3nc21	19	59*	128*	+	-11	1
Nc1nonc1C(=O)NCCNCc1ccccc1OCc1ccc(F)cc1	1	-2	18*	1	-2	0
COc1cc(/C=C2\SC(=O)N(CCNC(=O)c3sc4cc(F)ccc4c3Cl)C2=O)cc(OC)c1OC	-21	-54	1	55*	-26	2
Cc1cccn2c(=O)c3cc(C(=O)NC4CCCC4)c(=N)n(CC4CCCO4)c3nc12 (stereo unspecified)	·	·	192*	·	·	·
CCOC(=O)c1sc2c(c1C)C(c1cccs1)C1=C(CCCC1=O)N2 (stereo unspecified)	99*	111*	?	17	-4	3
CNc1ccc(Br)cc(C(=O)/C=C/c2ccc3c(c2)OCO3)c1=O	0	-28	0	3	-19	15*
O=c1[nH]c(Nc2ccc(F)cc2)cc2ccccc12	13	15	54*	8	0	7
Oc1ccc(N2Cc3ccccc3C2)cc1	·	·	5	·	·	·
CC(C)CC[n+]1ccn(-c2nc3ccccc3nc2[N-]S(=O)(=O)c2ccc(Cl)cc2)c1	11	26	30*	14	-4	0
O=C(CNC(=O)c1cccc(Br)c1)N/N=C/c1ccc[nH]1	-10	-13	-2	13	-13	3
CN1CCN(C(=O)c2ccc(-c3cccs3)s2)CC1	1	3	3	-6	-48	-1
CCN(C(=O)c1cc2c(=O)n3ccccc3nc2n1CCCOC)C1CCCCC1	·	·	2	·	·	·
COCCNC(=O)c1cc2cc(Br)cc(OC)c2oc1=O	-1	-22	5	2	-5	1
CCOC(=O)C(=CNc1ccc2c(c1)nnn2-c1ccc(Cl)cc1)C(=O)OCC	-3	3	-3	7	-18	6
COC(=O)c1ccc(-c2sc3nc(N4CCOCC4)c4c(c3c2N)CC(C)(C)OC4)o1	-2	-24	24*	-9	-13	6
N#CC(c1nc2ccccc2nc1N1CCOCC1)S(=O)(=O)c1ccccc1 (stereo unspecified)	14	3	16*	-14	-19	2
